Measured values published in ChEMBL document CHEMBL3616382, “Catechols and 3-hydroxypyridones as inhibitors of the DNA repair complex ERCC1-XPF” (Bioorg Med Chem Lett, 2015).

Experiments:
Deoxyribonuclease-1 = target: T1, Deoxyribonuclease-1 (Homo sapiens, UniProt P24855); assay: Inhibition of DNAse1 (unknown origin)
T1 sequence (P24855 whole entry): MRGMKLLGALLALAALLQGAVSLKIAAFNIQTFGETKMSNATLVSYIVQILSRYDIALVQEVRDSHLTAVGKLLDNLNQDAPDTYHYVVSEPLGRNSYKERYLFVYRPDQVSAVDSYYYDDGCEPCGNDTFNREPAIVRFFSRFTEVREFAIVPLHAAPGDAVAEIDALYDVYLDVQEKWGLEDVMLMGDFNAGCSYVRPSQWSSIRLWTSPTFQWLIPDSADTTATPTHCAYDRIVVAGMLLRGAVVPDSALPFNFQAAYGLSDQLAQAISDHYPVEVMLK

[1] = target: T2, DNA excision repair protein ERCC-1/DNA repair endonuclease XPF (Homo sapiens, UniProt P07992+Q92889); assay: Inhibition of ERCC1-XPF (unknown origin) by high-throughput fluorescence based in-vitro endonuclease assay; type: protein-complex assay
T2 sequence (P07992 whole entry): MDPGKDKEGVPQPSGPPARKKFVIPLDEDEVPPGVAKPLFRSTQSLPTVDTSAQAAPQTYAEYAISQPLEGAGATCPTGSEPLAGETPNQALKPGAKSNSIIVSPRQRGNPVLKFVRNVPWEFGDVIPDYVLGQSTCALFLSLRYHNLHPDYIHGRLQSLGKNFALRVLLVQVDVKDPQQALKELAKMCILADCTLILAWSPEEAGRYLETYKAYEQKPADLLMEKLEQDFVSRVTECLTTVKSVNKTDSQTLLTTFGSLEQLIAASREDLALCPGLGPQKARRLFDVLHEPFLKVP
T2 sequence (Q92889 whole entry): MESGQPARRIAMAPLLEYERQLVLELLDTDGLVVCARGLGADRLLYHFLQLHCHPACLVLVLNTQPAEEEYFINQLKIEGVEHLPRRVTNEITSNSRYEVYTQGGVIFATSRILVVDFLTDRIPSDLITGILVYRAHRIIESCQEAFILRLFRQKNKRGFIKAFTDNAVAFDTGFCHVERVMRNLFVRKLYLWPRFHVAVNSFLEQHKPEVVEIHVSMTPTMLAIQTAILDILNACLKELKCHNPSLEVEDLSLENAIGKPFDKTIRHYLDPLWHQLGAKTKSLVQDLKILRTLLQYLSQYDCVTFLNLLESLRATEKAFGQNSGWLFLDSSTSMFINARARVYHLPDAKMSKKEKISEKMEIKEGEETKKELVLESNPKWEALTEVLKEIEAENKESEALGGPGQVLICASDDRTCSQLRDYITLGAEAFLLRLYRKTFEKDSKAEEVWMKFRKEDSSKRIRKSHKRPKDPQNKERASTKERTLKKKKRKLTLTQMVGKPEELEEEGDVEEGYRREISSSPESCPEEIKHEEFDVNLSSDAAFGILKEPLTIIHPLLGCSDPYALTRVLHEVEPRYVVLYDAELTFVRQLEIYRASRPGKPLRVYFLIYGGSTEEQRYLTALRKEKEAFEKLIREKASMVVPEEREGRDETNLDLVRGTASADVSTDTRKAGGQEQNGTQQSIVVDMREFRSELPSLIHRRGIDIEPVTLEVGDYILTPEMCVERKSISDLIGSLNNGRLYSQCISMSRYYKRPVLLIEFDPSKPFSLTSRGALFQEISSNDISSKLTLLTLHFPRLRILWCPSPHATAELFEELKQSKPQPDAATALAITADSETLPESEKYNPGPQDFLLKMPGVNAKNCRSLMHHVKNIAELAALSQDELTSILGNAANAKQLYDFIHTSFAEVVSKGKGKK

Flap endonuclease 1 = Flap endonuclease 1 (Homo sapiens, UniProt P39748); assay: Inhibition of FEN1 (unknown origin)
[2] = Apparent permeability by PAMPA method; type: physicochemical
[3] = target: T2, DNA excision repair protein ERCC-1/DNA repair endonuclease XPF; assay: Binding affinity to ERCC1-XPF (unknown origin) by SPR assay; type: protein-complex assay
[4] = Half life in mouse liver microsomes; type: ADME
HepG2 = assay: Cytotoxicity against human HepG2 cells; type: cell-based
Method in brief: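 Hep-G2 cells exposed to compound at concentrations up to 10 μM; toxicity assessed.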

[5] = Lipophilicity, log D of the compound; type: physicochemical; settings: octanol/water
[6] = Half life in human liver microsomes; type: ADME
[7] = target: T3, DNA excision repair protein ERCC-1/DNA repair endonuclease XPF (Homo sapiens) (UniProt P07992+Q92889); settings: A-375, 1.28 uM
[8] = target: T2, DNA excision repair protein ERCC-1/DNA repair endonuclease XPF; assay: Inhibition of ERCC1-XPF in human A375 cells assessed as reduction in direct nucleotide excision repair of UV-damaged pEGFP plasmid incubated for 234 hrs by recombinant GFP reporter assay; type: cell-based, A-375; settings: in the assay text read “24 hrs” for “234 hrs”
Method in brief: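 A375 cells co-transfected with UV-damaged or undamaged pEGFP plus pGL3 luciferase plasmid, treated with compound up to 60 μM for 24 h. GFP/luciferase ratio for damaged plasmid divided by that for undamaged, then normalized to no-compound controls to give % NER activity (DNA Repair Index); IC50 from plot against concentration.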

[9] = target: T3, DNA excision repair protein ERCC-1/DNA repair endonuclease XPF (Homo sapiens); settings: A-375, 2.48 uM
[10] = target: T3, DNA excision repair protein ERCC-1/DNA repair endonuclease XPF (Homo sapiens); settings: A-375, 10 uM
[11] = target: T3, DNA excision repair protein ERCC-1/DNA repair endonuclease XPF (Homo sapiens); settings: A-375, 0.624 uM
[12] = target: T3, DNA excision repair protein ERCC-1/DNA repair endonuclease XPF (Homo sapiens); assay: Inhibition of ERCC1-XPF in human A375 cells assessed as induction of delay in DNA repair by measuring cumulative frequency of cells at 10 uM pre-incubated for 1 hr before 5 uM cisplatin exposure for 1 hr and measured after 6 hrs by […] based gammaH2AX foci assay (reference value: 45.43%); type: cell-based; parameters: scale not given: the % may be the effect or the level left; settings: A-375
Method in brief: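 A375 cells pretreated with compound (10 μM) for 1 h, then 5 μM cisplatin for 1 h to induce damage, with continued compound exposure for 6 h. γH2AX foci per cell quantified by immunofluorescence with specific antibody and high-content imaging; cumulative Gaussian fit of foci distribution. 2 representative experiments, triplicates each, error bars SEM.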

A-375 [13] = assay: Cytotoxicity against human A375 cells assessed as reduction in cell number at 10 uM incubated for 5 days; type: cell-based; settings: a-375, 120 h
Method in brief: (§1)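 A375 melanoma cells treated with compound alone over 0.6–10 μM for 5 days; cell count determined by high-content imaging. Data from 4 separate experiments, error bars SD.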

[14] = target: T3, DNA excision repair protein ERCC-1/DNA repair endonuclease XPF (Homo sapiens); settings: A-375, 4.96 uM
A-375 [15] = assay: Cytotoxicity against human A375 cells assessed as reduction in cell number at 4.89 uM incubated for 5 days; type: cell-based; settings: a-375, 120 h, 4.96 µM, in the assay text read “4.96 uM” for “4.89 uM”; method in brief: as §1

Chain of Flap endonuclease 1 (P39748 whole entry): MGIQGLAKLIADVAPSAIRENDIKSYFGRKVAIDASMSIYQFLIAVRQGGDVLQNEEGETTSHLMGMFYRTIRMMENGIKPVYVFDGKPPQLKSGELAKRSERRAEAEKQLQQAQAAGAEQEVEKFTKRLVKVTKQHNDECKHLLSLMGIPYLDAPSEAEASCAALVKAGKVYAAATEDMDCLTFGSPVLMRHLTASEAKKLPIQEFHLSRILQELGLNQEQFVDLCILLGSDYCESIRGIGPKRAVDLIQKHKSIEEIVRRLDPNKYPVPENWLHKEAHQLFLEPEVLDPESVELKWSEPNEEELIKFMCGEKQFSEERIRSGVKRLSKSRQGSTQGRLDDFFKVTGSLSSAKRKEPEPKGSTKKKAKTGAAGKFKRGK

Compound | IC50 (Deoxyribonuclease-1) [µM] | IC50 [1] [µM] | IC50 (Flap endonuclease 1) [µM] | other results
O=C(Cc1ccc(Cl)cc1Cl)NCc1cc(O)c(O)cc1F | > 100 | 1.1 | > 100 | 
Cn1ncc2ccc(-c3c[nH]c(=O)c(O)c3)cc21 | > 100 | 14.6 | > 100 | 
O=C(NCc1ccc(O)c(O)c1)C1(c2ccccc2)CCCCC1 |  | 1.6 | > 100 | 
O=C(CC1CCCCC1)NCc1ccc(O)c(O)c1 | > 100 | 1.4 | > 100 | 
O=C(CNc1ccccc1)NCc1ccc(O)c(O)c1 | > 100 | 0.9 | > 100 | 
O=C1N(Cc2ccc(Cl)cc2)CCN1Cc1ccc(O)c(O)c1 | > 100 | 4.1 | > 100 | 
O=C(NCc1ccc(O)c(O)c1)C1CCCC1 | > 100 | 24.6 | > 100 | 
CC(C)C(=O)NCc1ccc(O)c(O)c1 |  | 24 |  | 
CC(C(=O)NCc1ccc(O)c(O)c1)c1ccccc1 (centres undefined) |  | 1.8 | > 100 | 
Oc1ccc(-c2nc(Cc3ccc(Cl)cc3)no2)cc1O | > 100 | 7.8 | > 100 | 
Cn1cc(-c2ccc(F)cc2)cc(O)c1=O |  | > 100 |  | 
CC(=O)Nc1ccc(-c2c[nH]c(=O)c(O)c2)cc1 | > 100 | 13.5 | > 100 | 
O=S(=O)(Cc1ccc(Cl)cc1Cl)NCc1ccc(O)c(O)c1 | > 100 | 2.9 | > 100 | 
O=C(CNc1ccccc1)Nc1ccc(O)c(O)c1 | > 100 | 1.6 | > 100 | 
O=c1[nH]cc(-c2ccc(F)cc2)cc1O | > 100 | 8.7 | > 100 | Papp [2]: 4.4 ×10⁻⁶ cm/s; Kd [3]: 3.5 µM; half-life [4]: > 400 min; Activity (HepG2): > 10 µM; logD [5]: 2; half-life [6]: > 400 min
Cc1cccc(NCC(=O)N/N=C/c2cc(Br)c(O)c(O)c2Br)c1 | > 100 | 33 | > 100 | 
O=C(NCc1ccc(O)c(O)c1)C1CCN(Cc2ccc(F)cc2)CC1 | > 100 | 5.8 | > 100 | 
CC(=O)N1CCN(CC(=O)NCc2ccc(O)c(O)c2)CC1 | > 100 | > 100 |  | 
CN(Cc1ccc(O)c(O)c1)C(=O)Cc1ccc(Cl)cc1Cl | > 100 | 0.8 | > 100 | 
O=c1[nH]cc(Br)cc1O |  | 24 |  | 
O=c1[nH]ccc(-c2ccc(F)cc2)c1O |  | > 100 |  | 
Oc1ccc(Cc2nc(-c3ccc(Cl)cc3)no2)cc1O | > 100 | 12.2 | > 100 | 
O=C(CNc1ccccc1)NCCc1ccc(O)c(O)c1 | > 100 | 15.2 | > 100 | 
O=c1[nH]cc(-c2ccc(F)c(Cl)c2)cc1O | > 100 | 13.1 | > 100 | 
O=c1[nH]cc(-c2cccc(-n3cccn3)c2)cc1O | > 100 | 5.2 | > 100 | 
O=C(Cc1ccc(Cl)cc1Cl)N1CCc2cc(O)c(O)cc2C1 | > 100 | 1 | > 100 | 
O=C(CNc1ccccc1)N/N=C/c1ccc(O)c(O)c1 | > 100 | 2 | > 100 | 
O=c1[nH]c(-c2ccc(F)cc2)ccc1O |  | 55.2 |  | 
O=C(Cc1ccc(Cl)cc1Cl)NCc1c[nH]c(=O)c(O)c1 |  | 100 |  | 
O=C(Cc1ccc(Cl)cc1Cl)NCc1ccc(O)c(O)c1Cl | > 100 | 1.6 | > 100 | 

Second part, led by results:

IC50 (Deoxyribonuclease-1) [µM] | IC50 [1] [µM] | IC50 (Flap endonuclease 1) [µM] | Compound | other results
 | 4 |  | N#Cc1cccc(CC(=O)NCc2ccc(O)c(O)c2)c1 | 
> 100 | 24.5 | > 100 | O=C(NCc1ccc(O)c(O)c1)c1ccccc1 | 
> 100 | 13.3 | > 100 | O=C(Cc1ccccc1)NCc1ccc(O)c(O)c1 | 
> 100 | 4.8 | > 100 | O=C(NCc1ccc(O)c(O)c1)Nc1ccc(Cl)cc1 | 
> 100 | 7.9 | > 100 | O=C(Cc1ccc(N2CCOCC2)cc1)NCc1ccc(O)c(O)c1 | 
> 100 | 0.74 | > 100 | O=C(Cc1ccc(O)c(O)c1)NCc1ccc(Cl)cc1Cl | 
> 100 | 7.3 | > 100 | O=C(CCc1ccccc1)NCc1ccc(O)c(O)c1 | 
> 100 | 1 | > 100 | O=C(Cc1ccc(Cl)cc1)NCc1ccc(O)c(O)c1 | 
 | 2.6 |  | COc1ccc(CC(=O)NCc2ccc(O)c(O)c2)cc1 | 
> 100 | 0.8 | > 100 | O=C(Cc1ccccc1Cl)NCc1ccc(O)c(O)c1 | 
> 100 | 0.63 | > 100 | O=C(Cc1ccc(Cl)cc1Cl)NCc1ccc(O)c(O)c1 | PF50 [7]: 1.15; IC50 [8]: 15.6 µM; Papp [2]: 3.9 ×10⁻⁶ cm/s; PF50 [9]: 1.51; Kd [3]: 30 µM; PF50 [10]: 2.03; half-life [4]: 23 min; Activity (HepG2): > 10 µM; PF50 [11]: 1.08; Activity [12]: 50.2%; Activity (A-375 [13]): Toxic; logD [5]: 2.7; PF50 [14]: 1.68; Activity (A-375 [15]): Toxic; half-life [6]: 28 min
 | 25.6 |  | O=C(Cc1cccnc1)NCc1ccc(O)c(O)c1 | 
> 100 | 12.1 | > 100 | O=C(COc1ccccc1)NCc1ccc(O)c(O)c1 | 
